Our source for the IC50 and inhibition values is ChEMBL document CHEMBL1149845, “Synthesis, cytotoxic activities and structure-activity relationships of topoisomerase I inhibitors: indolizinoquinoline-5,12-dione derivatives” (Bioorg Med Chem, 2008).

A value given as a limit tells only on which side of the number the result lay.

In assay [1] the test system is HL-60. As to the kind of experiment: Cytotoxicity against human HL60 cells after 2 days by MTT assay. It is filed as functional, cell-based. The note with it: HL-60, 48 h. The method, boiled down:
(§1)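 Cells grown in RPMI-1640 with 10% FBS, penicillin 100 U/mL and streptomycin 100 µg/mL at 37 °C, 5% CO2, passage 3–6. Exponential-phase cells seeded at 5 × 10⁴–1 × 10⁵ cells/ml, grown overnight, then exposed for 2 days to compounds predissolved in DMSO at selected concentrations. Viability read by MTT.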

The subject of assay [2] is NCI-H460. As to the kind of experiment: Cytotoxicity against human NCI-H460 cells after 2 days by MTT assay. It is filed as functional, cell-based. The settings on record: NCI-H460, 48 h. The gist of the method: as §1
Assay [3] deals with MCF7. In words: Cytotoxicity against human MCF7 cells after 2 days by MTT assay. It counts as functional, cell-based. The settings on record: MCF7, 48 h. The gist of the method:
as §1

A short description of assay [4]: Cytotoxicity against human GLC82 cells after 2 days by MTT assay. The note with it: GLC82, 48 h. It is filed as functional, cell-based. The gist of the method: as §1
For assay [5], the species on record is Bos taurus. As to the kind of experiment: Inhibition of calf thymus topoisomerase 1-mediated supercoiled plasmid DNA relaxation at 125 uM.
For assay [6], the species on record is Bos taurus. As to the kind of experiment: Inhibition of calf thymus topoisomerase 1-mediated supercoiled plasmid DNA relaxation at 0.2 uM. The gist of the method:
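Calf thymus TOP1 relaxation of 0.5 µg pBR322 in 20 µL buffer (20 mM Tris pH 7.5, 0.1 mM EDTA, 10 mM MgCl2, 50 µg/mL acetylated BSA, 100 mM KCl), compound from DMSO. Started by adding DNA, 30 min at 37 °C, stopped with loading buffer. 1% agarose gel in Tris-borate/EDTA at 5 V/cm, ethidium bromide stain. Supercoiled DNA quantified densitometrically.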

Take `CCOC(=O)c1c2c(n3cccc(N)c13)C(=O)c1ncccc1C2=O`: the 50% inhibitory concentration (IC50) came to 16.4 µM in assay [1], 17.6 µM in assay [2], 20.9 µM in assay [3] and 23.4 µM in assay [4].

Regarding `CC(=O)c1c2c(n3ccccc13)C(=O)c1cccnc1C2=O`, the IC50 in assay [1] was determined as 14.7 µM; in assay [2] it was 1.4 µM; in assay [3] it was 12.7 µM; in assay [4], 1.9 µM.

For `CCOC(=O)c1c2c(n3cccc(F)c13)C(=O)c1cccnc1C2=O`, the IC50 was determined as 5.51 µM in assay [1], 1.2 µM in assay [2], 6.2 µM in assay [3] and 1.7 µM in assay [4].

As to `CCOC(=O)c1c2c(n3cccc(Br)c13)C(=O)c1ncccc1C2=O`, the IC50 in assay [1] is 9.32 µM; in assay [2], 2 µM; in assay [3], 10.3 µM; in assay [4], less than 0.25 µM.

As to `CC(=O)c1c2c(n3cccc(Br)c13)C(=O)c1cccnc1C2=O`, the IC50 in assay [1] turned out to be 1.56 µM; in assay [2] it was 0.2 µM; in assay [3] it was 12.4 µM; in assay [4] it was 4.68 µM.

`CC(=O)c1c2c(n3cccc(Br)c13)C(=O)c1ncccc1C2=O`: the IC50 in assay [1] is 0.21 µM; in assay [2], 2.15 µM; in assay [3], 11.7 µM; in assay [4], 2.01 µM.

On to `CC(=O)c1c2c(n3ccccc13)C(=O)c1ncccc1C2=O`, for which the IC50 in assay [1] was 0.86 µM; in assay [2], less than 0.25 µM; in assay [3], 7.92 µM; in assay [4], less than 0.25 µM.

For the compound `CC(=O)c1c2c(n3cccc(F)c13)C(=O)c1ncccc1C2=O`, the IC50 in assay [1] was 0.17 µM; in assay [2], less than 0.25 µM; in assay [3] it was 2.31 µM; in assay [4] it was 5.26 µM.

`CCOC(=O)c1c2c(n3ccccc13)C(=O)c1ncccc1C2=O`: the IC50 in assay [1] was 0.88 µM; in assay [2], less than 0.25 µM; in assay [3] it was 0.96 µM; in assay [4] it was less than 0.25 µM.

For `CCOC(=O)c1c2c(n3cccc(C)c13)C(=O)c1cccnc1C2=O`, the figures for the IC50 in assay [1], in assay [3] and in assay [4] were 11.7 µM, greater than 25 µM and 9.27 µM, respectively.

`CCOC(=O)c1c2c(n3cccc(Cl)c13)C(=O)c1ncccc1C2=O`: the IC50 was 6.52 µM in assay [1], 2.1 µM in assay [2], 7.37 µM in assay [3] and less than 0.25 µM in assay [4]. Also, the inhibition amounted to 100% in assay [5] and 5.8% in assay [6].

As to `CCOC(=O)c1c2c(n3cccc(Br)c13)C(=O)c1cccnc1C2=O`, the IC50 in assay [1] is 11.5 µM; in assay [2], 2.4 µM; in assay [3], 20.8 µM; in assay [4] it was 1.1 µM.

Consider `CCOC(=O)c1c2c(n3ccccc13)C(=O)c1ccccc1C2=O`, for which the IC50 in assay [1], in assay [3] and in assay [4] was greater than 25 µM throughout.

For `CC(=O)c1c2c(n3cccc(N)c13)C(=O)c1ncccc1C2=O`, the concentration for half-maximal inhibition (IC50) in assay [1] was 22.3 µM; in assay [2], greater than 25 µM; in assay [3], greater than 25 µM; in assay [4], 12.2 µM.

Turning to `O=C1c2cccnc2C(=O)c2c1cc1ccccn21`, the IC50 was 17 µM in assay [1], 15.6 µM in assay [2], greater than 25 µM in assay [3] and 11.5 µM in assay [4].

For `CCOC(=O)c1c2c(n3cccc(N)c13)C(=O)c1cccnc1C2=O`, the half-inhibitory concentration (IC50) in assay [1] was greater than 25 µM; in assay [2], 19 µM; in assay [3], greater than 25 µM; in assay [4] it was 23.5 µM.

In the case of `CC(=O)c1c2c(n3cccc(O)c13)C(=O)c1ncccc1C2=O`, the IC50 in assay [1] was greater than 25 µM; in assay [2], 24.9 µM; in assay [3], 17.6 µM; in assay [4] it was 19.5 µM.

For the compound `CC(=O)c1c2c(n3cccc(Cl)c13)C(=O)c1cccnc1C2=O`, the half-inhibitory concentration (IC50) in assay [1] was found to be 2.2 µM; in assay [2] it was 1.5 µM; in assay [3], 16.1 µM; in assay [4] it was 16.1 µM.

On to `CC(=O)c1c2c(n3cccc(Cl)c13)C(=O)c1ncccc1C2=O`, for which the half-inhibitory concentration (IC50) in assay [1] stood at 0.19 µM; in assay [2] it was 0.23 µM; in assay [3], 7.83 µM; in assay [4] it was 6.85 µM.

As to `CCOC(=O)c1c2c(n3ccccc13)C(=O)c1cccnc1C2=O`, the IC50 in assay [1] is 14.5 µM; in assay [2], 1.9 µM; in assay [3], 6.38 µM; in assay [4] it was 2.4 µM.

As for `CC(=O)c1c2c(n3cccc(N)c13)C(=O)c1cccnc1C2=O`, the IC50 in assay [1] was 15.8 µM; in assay [2], 10.3 µM; in assay [3], greater than 25 µM; in assay [4] it was 10.3 µM.

Regarding `CCOC(=O)c1c2c(n3cccc(Cl)c13)C(=O)c1cccnc1C2=O`, the half-inhibitory concentration (IC50) in assay [1] was 15.4 µM; in assay [2] it was 2.2 µM; in assay [3], 19.9 µM; in assay [4] it was 9.73 µM.

As for `Cc1c2c(n3ccccc13)C(=O)c1cccnc1C2=O`, the IC50 in assay [1] was greater than 25 µM; in assay [2], greater than 25 µM; in assay [3], greater than 25 µM; in assay [4], 21.5 µM.

Turning to `CCOC(=O)c1c2c(n3cccc(O)c13)C(=O)c1ncccc1C2=O`, the half-inhibitory concentration (IC50) in assay [1] is greater than 25 µM; in assay [2], greater than 25 µM; in assay [3], greater than 25 µM; in assay [4] it was 7.2 µM.

For `CCOC(=O)c1c2c(n3cccc(F)c13)C(=O)c1ncccc1C2=O`, the 50% inhibitory concentration (IC50) in assay [1] was 1.37 µM; in assay [2], less than 0.25 µM; in assay [3] it was 7.01 µM; in assay [4] it was less than 0.25 µM.

As to `Cc1c2c(n3ccccc13)C(=O)c1ncccc1C2=O`, the IC50 is 12.5 µM in assay [1], 12.2 µM in assay [2], greater than 25 µM in assay [3] and 14.2 µM in assay [4].

On to `O=C1c2cc3ccccn3c2C(=O)c2cccnc21`, for which the half-inhibitory concentration (IC50) was 14.7 µM in assay [1], 12.3 µM in assay [2], 20.2 µM in assay [3] and 16.7 µM in assay [4].

`CC[C@@]1(O)C(=O)OCc2c1cc1n(c2=O)Cc2cc3ccccc3nc2-1` yielded an inhibition in assay [5] of 81.3%.

Consider `CC(=O)c1c2c(n3cccc(F)c13)C(=O)c1cccnc1C2=O`, for which the IC50 in assay [1] stood at 1.39 µM; in assay [2], 6.75 µM; in assay [3], 9.28 µM; in assay [4], 12.7 µM.

As to `CCOC(=O)c1c2c(n3cccc(C)c13)C(=O)c1ncccc1C2=O`, the 50% inhibitory concentration (IC50) in assay [1] stood at 0.22 µM; in assay [3] it was 14.5 µM; in assay [4], 1.83 µM.

As for `CCOC(=O)c1c2c(n3cccc(O)c13)C(=O)c1cccnc1C2=O`, the IC50 was greater than 25 µM in assay [1], 23.3 µM in assay [2], greater than 25 µM in assay [3] and 23.8 µM in assay [4].

Turning to `CC(=O)c1c2c(n3cccc(O)c13)C(=O)c1cccnc1C2=O`, the concentration for half-maximal inhibition (IC50) in assay [1] is greater than 25 µM; in assay [2], greater than 25 µM; in assay [4] it was 16.3 µM.
